For 14 compounds, IC50 results are on record in ChEMBL document CHEMBL1146820, “Parallel solid-phase synthesis of disubstituted (5-biphenyltetrazolyl) hydantoins and thiohydantoins targeting the growth hormone secretagogue receptor” (Bioorg Med Chem Lett, 2004).

The structures appear in SMILES notation.

Sequence of Growth hormone secretagogue receptor type 1 (Q92847 whole entry): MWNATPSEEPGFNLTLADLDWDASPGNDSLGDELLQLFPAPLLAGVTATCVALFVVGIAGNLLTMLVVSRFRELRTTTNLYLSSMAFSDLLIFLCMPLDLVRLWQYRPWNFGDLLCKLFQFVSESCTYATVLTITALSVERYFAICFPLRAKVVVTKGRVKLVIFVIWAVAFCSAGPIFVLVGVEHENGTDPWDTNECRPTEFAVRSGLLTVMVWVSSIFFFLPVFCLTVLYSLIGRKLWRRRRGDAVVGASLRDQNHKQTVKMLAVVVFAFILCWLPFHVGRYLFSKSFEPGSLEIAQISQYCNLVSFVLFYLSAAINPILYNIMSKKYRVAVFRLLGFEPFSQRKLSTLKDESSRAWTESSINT

This experiment concerns the target Growth hormone secretagogue receptor type 1 (Homo sapiens, UniProt Q92847). The experiment in a line: Inhibition of ghrelin binding to Growth hormone secretagogue receptor expressed in BHK cells. It counts as cell-based. Summed up:
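Competition binding against ¹²⁵I-ghrelin at the human GHS receptor expressed in BHK cells. Values are displacement of the radiolabelled ghrelin tracer by the test compounds.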
Broadly, the IC50 is the concentration that gives 50% inhibition. Lower therefore signals greater potency in that assay. As for `CN(C)c1ccc(N2C(=O)[C@H](CCc3ccccc3)N(Cc3ccc(-c4ccccc4-c4nn[nH]n4)cc3)C2=S)cc1`, the IC50 was > 100 µM.

The compound `O=C1[C@H](CCc2ccccc2)N(Cc2ccc(-c3ccccc3-c3nn[nH]n3)s2)C(=O)N1CCCN1CCCCC1` returned a 50% inhibitory concentration (IC50) of 15 µM. This counts as double-digit micromolar.

Consider `O=C1[C@H](CCc2ccccc2)N(Cc2ccc(-c3ccccc3-c3nn[nH]n3)cc2)C(=O)N1CCCN1CCCC1`, for which the IC50 turned out to be 1.1 µM.

In turn, `O=C1[C@H](CCc2ccccc2)N(Cc2ccc(-c3ccccc3-c3nn[nH]n3)cc2)C(=S)N1CCCN1CCOCC1` displayed a 50% inhibitory concentration (IC50) of 45 µM.

Turning to `CN(C)CCCN1C(=O)[C@H](CCc2ccccc2)N(Cc2ccc(-c3ccccc3-c3nn[nH]n3)cc2)C1=S`, the IC50 stood at 8.2 µM.

For the compound `NCCCN1C(=O)[C@H](CCc2ccccc2)N(Cc2ccc(-c3ccccc3-c3nn[nH]n3)cc2)C1=O`, the half-inhibitory concentration (IC50) was > 100 µM.

Compound `O=C1[C@H](CCc2ccccc2)N(Cc2ccc(-c3ccccc3-c3nn[nH]n3)cc2)C(=O)N1CCCN1CCCCC1` returned an IC50 of 0.6 µM.

The compound `O=C1[C@H](CCc2ccccc2)N(Cc2cc(-c3ccccc3-c3nn[nH]n3)cs2)C(=O)N1CCCN1CCCCC1` gave an IC50 of 1.3 µM.

`O=C1[C@H](Cc2c[nH]c3ccccc23)N(Cc2ccc(-c3ccccc3-c3nn[nH]n3)cc2)C(=O)N1C1CCNCC1` yielded an IC50 of 50 µM.

As to `O=C1[C@H](CCc2ccccc2)N(Cc2ccc(-c3ccccc3-c3nn[nH]n3)cc2F)C(=O)N1CCCN1CCCCC1`, the concentration for half-maximal inhibition (IC50) amounted to 1.6 µM. This IC50 lies about 31-fold lower than the previous one.

The compound `CN(C)CCCN1C(=O)[C@H](CCc2ccccc2)N(Cc2ccc(-c3ccccc3-c3nn[nH]n3)cc2)C1=O` gave a 50% inhibitory concentration (IC50) of 4 µM.

In the case of `CN(C)C(=O)CCN1C(=O)[C@H](CCc2ccccc2)N(Cc2ccc(-c3ccccc3-c3nn[nH]n3)cc2)C1=O`, the 50% inhibitory concentration (IC50) is > 100 µM.

Compound `CN(C)CCCN1C(=O)[C@H](Cc2ccccc2)N(Cc2ccc(-c3ccccc3-c3nn[nH]n3)cc2)C1=S` registered an IC50 of 35 µM.

Take `CN(C)CCCN1C(=O)[C@H](c2ccccc2)N(Cc2ccc(-c3ccccc3-c3nn[nH]n3)cc2)C1=S`: the IC50 came out at 35 µM.
